Experimental data collected from several papers.
Matrix: plasma

| SMILES | species | route | dose | notes | endpoint | value |
| --- | --- | --- | --- | --- | --- | --- |
| CC[C@H](C)CCCCC(=O)N[C@@H](CCN)C(=O)N[C@H](C(=O)N[C@@H](CCN)C(=O)N[C@H]1CCNC(=O)[C@H]([C@@H](C)O)NC(=O)[C@H](CCN)NC(=O)[C@H](CCN)NC(=O)[C@H](CC(C)C)NC(=O)[C@@H](Cc2ccccc2)NC(=O)[C@H](CCN)NC1=O)[C@@H](C)O | human | intravenous | 0.75 mg/kg | single dose, infusion | AUC(0-inf) | 20500 ng·h/mL |
| CN1CC[C@@H](c2c(O)cc(O)c3c(=O)cc(-c4ccc(C(F)(F)F)cc4Cl)oc23)[C@@H]1CO | human | oral | 50 mg | patients | AUC(0-t) | 1430 ng·h/mL |
| Cc1ccc(C(=O)Nc2ccc(CN3CCN(C)CC3)c(C(F)(F)F)c2)cc1C#Cc1cnc2[nH]ncc2c1 | human | oral | 20 mg | single dose, healthy volunteers | AUC(0-t) | 105 ng·h/mL |
| C[C@H](O)C(=O)C1=Nc2c(nc(N)[nH]c2=O)NC1 | human | oral | 20 mg/kg | single dose, healthy volunteers | AUC(0-t) | 5.29 ng·h/mL |
| Cn1cc(Nc2nc(N)nc(-c3cccc(-n4ccc5cc(C6CC6)cc(F)c5c4=O)c3CO)n2)cn1 | human | oral | 900 mg | single dose, fasted, suspension | AUC(0-t) | 64100 ng·h/mL |
| CC(C)n1c(Nc2cccnc2)nc2cnc(Nc3ccc(N4CCN(C)CC4)cc3)nc21 | male human | oral | 150 mg | – | AUC(0-inf) | 1390 ng·h/mL |
| CC(=O)N[C@H]1CC[C@H](NC(=O)CN2CCN(c3nncc(-c4ccc(C)cc4)n3)CC2)CC1 | female human | oral | 100 mg | single dose, fasted, healthy volunteers | AUC(0-inf) | 6500 ng·h/mL |
| CNC(=O)n1ccc2cc(Oc3ccnc(NC(=O)c4ccc(C5CCN(CCO)CC5)cc4)c3)c(OCCOC)cc21 | human | oral | 35 mg | single dose, healthy volunteers | AUC(0-inf) | 93.4 ng·h/mL |
| COc1ccc([C@@H](O)c2cc(-c3ncnc4cc(N5CCOCC5)ccc34)c(F)cc2Cl)nn1 | human | oral | 200 mg | single dose, patients | AUC(0-t) | 6790 ng·h/mL |
| Cl.[2H]C([2H])([2H])CC(=O)c1cnc(NC(=O)C2CC2)cc1Nc1cccc(-c2ncn(C([2H])([2H])[2H])n2)c1OC | human | oral | 20 mg | multiple doses, once daily, steady state | AUC | 1100 ng·h/mL |
| NC(=S)NN=Cc1ncccc1N | human | oral | 150 mg | – | AUC(0-t) | 990 ng·h/mL |
| NS(=O)(=O)OC[C@@H]1C[C@@H](n2ccc3c(N[C@H]4CCc5ccccc54)ncnc32)C[C@@H]1O | human | intravenous | 15 mg/m² | patients | AUC(0-t) | 780 ng·h/mL |
